Data reported in ChEMBL document CHEMBL4627246, “Pyroglutamide-Based P2X7 Receptor Antagonists Targeting Inflammatory Bowel Disease” (J Med Chem, 2020).
pIC50, pKi: −log10 of the molar value. Activity calls are given as the source filed them. The rule behind the calls is not given here.

How the values were obtained:
[1] = molecular target: T1, P2X purinoceptor 7 (Homo sapiens) (UniProt Q99572); test: Antagonist activity at P2X7R in human THP1 cells assessed as inhibition of LPS and BzATP-induced ROS production at 10^-5 mol/L pretreated with compound followed by LPS/BzATP addition and measured up to 5 hrs by kinetic chemiluminescence based fluorometric analysis; type: cell-based; conditions: THP-1
T1 sequence (whole entry): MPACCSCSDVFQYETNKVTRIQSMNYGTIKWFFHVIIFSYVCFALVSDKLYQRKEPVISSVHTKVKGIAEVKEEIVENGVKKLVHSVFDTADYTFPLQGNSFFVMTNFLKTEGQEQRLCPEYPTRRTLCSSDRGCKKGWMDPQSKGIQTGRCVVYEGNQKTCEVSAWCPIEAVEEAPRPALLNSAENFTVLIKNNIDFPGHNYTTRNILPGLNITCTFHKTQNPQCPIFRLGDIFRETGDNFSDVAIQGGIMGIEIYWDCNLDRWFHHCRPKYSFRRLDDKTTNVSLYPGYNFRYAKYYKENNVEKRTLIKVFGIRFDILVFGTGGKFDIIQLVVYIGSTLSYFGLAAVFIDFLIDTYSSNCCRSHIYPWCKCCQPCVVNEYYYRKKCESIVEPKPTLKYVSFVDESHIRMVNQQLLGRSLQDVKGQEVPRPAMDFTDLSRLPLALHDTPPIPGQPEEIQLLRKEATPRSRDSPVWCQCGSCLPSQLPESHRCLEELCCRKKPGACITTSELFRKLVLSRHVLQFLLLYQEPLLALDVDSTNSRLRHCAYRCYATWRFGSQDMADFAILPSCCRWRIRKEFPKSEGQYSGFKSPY
Method in brief: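 PMA-differentiated THP-1 macrophages (10^5 cells) in RPMI 1640 + 10% FBS pretreated with antagonist at 10^-5 mol/L, then LPS 10 μmol/L plus BzATP 70 μmol/L at 37 °C, 5% CO2; horseradish peroxidase (50 μg/mL) and luminol (50 μM) mixture added, chemiluminescence read on a fluorometer; cell-free H2O2 serves as positive control.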

[2] = Metabolic stability in human liver microsomes assessed as half life at 0.2 mg/ml incubated for 60 mins by UPLC/MS-MS analysis; type: ADME, Microsome
[3] = Drug metabolism in mouse measured after 40 mins; type: ADME; conditions: read-out: Drug metabolism
[4] = Metabolic stability in human liver microsomes assessed as intrinsic clearance at 0.2 mg/ml incubated for 60 mins by UPLC/MS-MS analysis; type: ADME, Microsome; conditions: read-out: CLH
P2X purinoceptor 7 = molecular target: T2, P2X purinoceptor 7 (Homo sapiens, UniProt Q99572); test: Displacement of [3H]-A804598 from human P2X7 expressed in human HEK293 cell membrane incubated for 1 hr by microplate scintillation counting method; type: cell membranes
T2 sequence (Q99572 whole entry): T1 sequence (whole entry)

[5] = Solubility of compound in saline at 1mg/ml; type: physicochemical; conditions: buffer
[6] = molecular target: T3, P2X purinoceptor 1 (Homo sapiens) (UniProt P51575); test: Antagonist activity at P2X1 receptor in human platelet assessed as inhibition of thrombin-induced platelet aggregation at 10 '-5 to 10^-6 mol/L pretreated with compound and LPS/BzATP for 10 mins followed by thrombin addition and measured for 8 mins by aggregometry analysis; type: cell-based
T3 sequence (whole entry): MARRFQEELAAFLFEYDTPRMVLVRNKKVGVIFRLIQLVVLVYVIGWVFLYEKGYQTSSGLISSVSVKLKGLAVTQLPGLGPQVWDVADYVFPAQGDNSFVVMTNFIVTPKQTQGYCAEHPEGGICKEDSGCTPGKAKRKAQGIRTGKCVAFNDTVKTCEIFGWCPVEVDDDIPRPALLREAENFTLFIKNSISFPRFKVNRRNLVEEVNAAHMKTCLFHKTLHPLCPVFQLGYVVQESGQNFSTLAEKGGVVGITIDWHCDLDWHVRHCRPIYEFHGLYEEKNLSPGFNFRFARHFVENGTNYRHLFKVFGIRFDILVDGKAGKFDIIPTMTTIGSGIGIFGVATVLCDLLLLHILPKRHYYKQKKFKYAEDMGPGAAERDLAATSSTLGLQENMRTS

[7] = molecular target: T1, P2X purinoceptor 7 (Homo sapiens); test: Antagonist activity at P2X7R in human THP1 cells assessed as inhibition of LPS and BzATP-induced mature form of IL-1beta expression in whole cell extract at 10^-6 mol/L pretreated with compound followed by LPS/BzATP addition and measured after 2 to 6 hrs by Western blot analysis; type: cell-based; conditions: THP-1
[8] = molecular target: T1, P2X purinoceptor 7 (Homo sapiens); test: Antagonist activity at P2X7R in human THP1 cells assessed as inhibition of LPS and BzATP-induced mature form of IL-1beta expression in cells supernatant at 10^-6 mol/L pretreated with compound followed by LPS/BzATP addition and measured after 2 to 6 hrs by Western blot analysis; type: cell-based; conditions: THP-1
[9] = molecular target: T1, P2X purinoceptor 7 (Homo sapiens); test: Inhibition of human P2X7 expressed in human HEK293 cells assessed as reduction in BzATP-stimulated TO-PRO-3 incorporation at 10 uM preincubated with compound and TO-PRO-3 for 15 mins prior to BzATP addition and measured after 1 hr by Fluo-3AM dye based flow cytometry relative to control; type: cell-based
Method in brief: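 HEK-293 cells overexpressing human P2RX7 loaded with Fluo-3 AM, then incubated with TO-PRO-3 (large pore uptake) and propidium iodide (viability) plus compound (10⁻⁵ M single point) for 15 min before BzATP 100 µM. After 1 h, flow cytometry; percentage of Fluo-3/TO-PRO-3 double-positive cells calculated. Mean of n ≥ 2 with positive control.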

[10] = molecular target: T1, P2X purinoceptor 7 (Homo sapiens); test: Antagonist activity at P2X7R in human THP1 cells assessed as inhibition of LPS and BzATP-induced IL-1beta expression by measuring increase in proIL-1beta expression in cell supernatant extract at 10^-6 mol/L pretreated with compound followed by LPS/BzATP addition and measured after 6 hrs by Western blot analysis; type: cell-based; conditions: THP-1
[11] = molecular target: T1, P2X purinoceptor 7 (Homo sapiens); test: Antagonist activity at P2X7 receptor in human THP-1 cells assessed as inhibition of LPS and BzATP-induced IL-1beta production at 10^-6 mol/L pretreated with compound followed by LPS/BzATP addition and measured after 2 to 6 hrs by ELISA; type: cell-based; conditions: TDE = time-dependent effect
Method in brief: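 PMA (100nM)-differentiated THP-1 macrophages (RPMI 1640, 10% FCS), 10^6 cells, pretreated with antagonist at […], then challenged with LPS 10 μmol/L and BzATP 70 μmol/L at 37 °C, 5% CO2; IL1β measured by ELISA, including the 6 h point; mean ± SD, P<0.05 significant.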

[12] = molecular target: T1, P2X purinoceptor 7 (Homo sapiens); test: Antagonist activity at P2X7 receptor in human THP-1 cells assessed as inhibition of LPS and BzATP-induced IL-1beta production at 10^-5 mol/L pretreated with compound followed by LPS/BzATP addition and measured after 2 to 6 hrs by ELISA; type: cell-based
Method in brief: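 THP-1 monocytes grown in RPMI 1640 + 10% FCS, differentiated to macrophages with PMA (100nM); 10^6 cells pretreated with antagonist at 10^-5 mol/L, then exposed to LPS 10 μmol/L plus BzATP 70 μmol/L at 37 °C, 5% CO2; IL1β quantified by ELISA in samples at 2, 4 and 6 h; mean ± SD, significance P<0.05.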

HEK293 = test: Cytotoxicity against human HEK293 cells assessed as reduction in cell viability at 10^-5 mol/L incubated for 72 hrs; type: cell-based; conditions: hek293, 72 h, 10 µM
Method in brief: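 Wild-type and P2RX7-transfected HEK293 cells exposed to compound for 72 hours; viability compared against untreated control.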

[13] = Metabolic stability in human hepatocytes; type: ADME, cell-based, Hepatocyte
[14] = molecular target: T1, P2X purinoceptor 7 (Homo sapiens); test: Antagonist activity at P2X7R in human THP1 cells assessed as inhibition of LPS and BzATP-induced ROS production at 10^-6mol/L pretreated with compound followed by LPS/BzATP addition and measured after 4 hrs by kinetic chemiluminescence based fluorometric analysis; type: cell-based; conditions: THP-1
Method in brief: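 Differentiated THP-1 macrophages (10^5 cells, RPMI 1640 + 10% FBS) pretreated with antagonist at 10^-6 mol/L before LPS (10 μmol/L) and BzATP (70 μmol/L), 37 °C, 5% CO2; ROS detected as luminol (50 μM)/horseradish peroxidase (50 μg/mL) chemiluminescence on a fluorometer; H2O2 without cells as positive control.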

[15] = molecular target: T1, P2X purinoceptor 7 (Homo sapiens); test: Antagonist activity at P2X7R in human THP1 cells assessed as inhibition of LPS and BzATP-induced cell death at 10^-6 mol/L pretreated with compound followed by LPS/BzATP addition and measured after 6 hrs by sytox green dye based flow cytometry; conditions: THP-1
[16] = molecular target: T1, P2X purinoceptor 7 (Homo sapiens); test: Antagonist activity at P2X7R in human THP1 cells assessed as inhibition of LPS and BzATP-induced cell death at 10^-6 mol/L pretreated with compound followed by LPS/BzATP addition and measured after 4 hrs by sytox green dye based flow cytometry; conditions: THP-1
Mus musculus [17] = test: Antiinflammatory activity against DSS-induced colitis C57BL/6J mouse model assessed as decrease in inflammation level in colon at 2.5 mg/kg, ip administered daily and measured after day 14 by hematoxylin and eosin staining based microscopic analysis; type: functional; conditions: 336 h
Method in brief: (§1)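 DSS colitis in WT mice: 3.8% DSS in drinking water days 1–5, then tap water for 10 days; compound 2.5 mg/kg given i.p. daily in 10% DMSO/PBS; cohorts of 10 mice per group, placebo as comparator; weight loss and clinical disease score tracked; colon sections at day 14 stained with H&E and histologically scored; data as mean ± SEM.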

Mus musculus [18] = test: Antiinflammatory activity against DSS-induced colitis C57BL/6J mouse model assessed as areas of normal colonic mucosa with straight and larger crypts on muscularis mucosa at 2.5 mg/kg, ip administered daily and measured after day 14 by hematoxylin and eosin staining based microscopic analysis; type: functional, organism-based; method in brief: as §1

inhibition [1]	half-life [2]	metabolised at 40 min [3]	microsomal CLint [4]	pIC50 (P2X purinoceptor 7)	pKi (P2X purinoceptor 7)	solubility [5]	Activity [6]	inhibition [9]	inhibition [11]	inhibition [12]	Stability [13]	SMILES	Activity (HEK293)	other results
Active	3.8 min	99.7%	530 µL/min/mg	6.66	7.36	Insoluble	inactive	100%	Tde	Active	Unstable	O=C(NCc1cccc(C(F)(F)F)c1Cl)[C@@H]1CCC(=O)N1c1cccs1	Non-Toxic	inhibition [7]: Active; inhibition [8]: Active; inhibition [10]: Active
Active	2.9 min	99.9%	630 µL/min/mg	6.37	7.07	Insoluble	inactive	85%	Tde	Active	Unstable	O=C(NCc1ccc(Cl)cc1Cl)[C@@H]1CCC(=O)N1c1ccoc1	Non-Toxic	–
Active	619 min	5.1%	3.6 µL/min/mg	6.06	6.75	–	–	100%	Tde	Active	Stable	CN1C(=O)CC[C@H]1C(=O)NCc1ccc(Cl)cc1Cl	–	inhibition [14]: Active; inhibition [15]: inactive; inhibition [16]: Active; inhibition in vivo at 2.5 mg/kg (Mus musculus [17]): 42 to 50%; Activity (Mus musculus [18]): Active
Active	5.2 min	99.2%	411 µL/min/mg	6.24	6.93	Insoluble	inactive	94%	Tde	Active	Unstable	O=C(NCc1ccc(Cl)cc1Cl)[C@@H]1CCC(=O)N1c1ccco1	Non-Toxic	–
